Assay results published in ChEMBL document CHEMBL4229364, “Structure-activity relationships of 2, 4-disubstituted pyrimidines as dual ERα/VEGFR-2 ligands with anti-breast cancer activity” (Eur J Med Chem, 2018).
Calls of active or inactive are those of the source. No cut-off for these calls is given here.

Legend:
[1] = test system: HUVEC; test: Antiproliferative activity against HUVEC after 48 hrs by MTT assay; format: functional, cell-based; conditions: Homo sapiens
Procedure, shortened: (§1)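 MTT assay. Cells were grown in RPMI1640 with 10% FBS and penicillin/streptomycin at 37°C, 5% CO2, seeded at 1×10^5/mL and rested 24 h. Compound was added at 4×10^-5 to 1×10^-6 mol/L for 48 h; controls received 1% DMSO. MTT (5 mg/mL) was added for 4 h in the dark and the formazan dissolved in DMSO. A490 was read and IC50 derived.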

[2] = target: T1, Vascular endothelial growth factor receptor 2 (Homo sapiens, UniProt P35968); conditions: at 10 µM
[3] = test system: Ishikawa; test: Antiproliferative activity against human Ishikawa cells after 48 hrs by MTT assay; format: functional, cell-based; procedure, shortened: as §1
[4] = target: T1, Vascular endothelial growth factor receptor 2; test: Inhibition of VEGFR2 (unknown origin) using TK substrate after 1 hr by HTRF assay
[5] = test system: MCF7; test: Antiproliferative activity against human MCF7 cells after 48 hrs by MTT assay; format: functional, cell-based; conditions: MCF7, 48 h; procedure, shortened: as §1
[6] = target: T2, Estrogen receptor (Homo sapiens, UniProt P03372); test: Displacement of Fluormone ES2 Green from full length human ER-alpha expressed in insect cells after 2 hrs by fluorescence polarization assay
T2 sequence (P03372 whole entry): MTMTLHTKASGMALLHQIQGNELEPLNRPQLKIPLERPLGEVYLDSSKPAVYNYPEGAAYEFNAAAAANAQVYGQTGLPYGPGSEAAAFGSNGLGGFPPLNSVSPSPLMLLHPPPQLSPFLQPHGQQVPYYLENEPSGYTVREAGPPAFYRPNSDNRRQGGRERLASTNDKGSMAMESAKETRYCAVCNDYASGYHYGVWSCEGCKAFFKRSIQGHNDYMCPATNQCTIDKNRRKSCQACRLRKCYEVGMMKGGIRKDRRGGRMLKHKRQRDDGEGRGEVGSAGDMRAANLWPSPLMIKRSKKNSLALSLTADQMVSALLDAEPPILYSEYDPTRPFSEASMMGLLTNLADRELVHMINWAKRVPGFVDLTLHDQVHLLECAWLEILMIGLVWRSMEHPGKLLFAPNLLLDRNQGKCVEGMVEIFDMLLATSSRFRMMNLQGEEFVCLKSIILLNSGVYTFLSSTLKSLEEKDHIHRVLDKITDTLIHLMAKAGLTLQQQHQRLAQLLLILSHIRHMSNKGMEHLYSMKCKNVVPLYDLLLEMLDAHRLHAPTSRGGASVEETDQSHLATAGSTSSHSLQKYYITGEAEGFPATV

[7] = target: T3, Estrogen receptor (Homo sapiens) (UniProt P03372); test: Antagonist activity at ERalpha in human MCF7 cells assessed as reduction in E2-induced progesterone receptor mRNA level at 0.4 uM by RT-PCR method; format: cell-based
T3 sequence (whole entry): T2 sequence (P03372 whole entry)
Procedure, shortened: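 Quantitative RT-PCR of progesterone receptor mRNA in MCF-7 cells. RNA was reverse transcribed to cDNA and amplified with SYBR Green: 95°C 2 min, then 40 cycles of 95°C 10 s, 60°C 30 s, 95°C 10 s. Signal was normalized to GAPDH and quantified by ΔΔCT. Values are mean ± SD, n=3, compared against the E2 group.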

[8] = target: T1, Vascular endothelial growth factor receptor 2; conditions: HUVEC, at 1 µM
[9] = test system: MCF7; test: Effect on total RAF1 protein expression in human MCF7 cells at 0.5 uM after 24 hrs by Western blot analysis; format: ADME, cell-based; conditions: mcf7, 24 h
[10] = test system: MCF7; test: Potency index, ratio of tamoxifen IC50 to compound IC50 for antiproliferative activity against human MCF7 cells; format: functional
Procedure, shortened: (§2)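 Potency index is the reference drug's MCF-7 MTT IC50 divided by the compound's IC50. Reference drugs were tamoxifen or raloxifene. Cells received 48 h exposure over 4×10^-5 to 1×10^-6 mol/L with a 1% DMSO control, then A490 readout.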

[11] = test system: MCF7; test: Induction of apoptosis in human MCF7 cells assessed as necrtotic cells at 1 uM after 24 hrs by Annexin V-FITC/propidium iodide staining based flow cytometry (reference value: 2.05%); format: functional
[12] = test system: MCF7; test: Induction of apoptosis in human MCF7 cells after 24 hrs by Annexin V-FITC/propidium iodide staining based flow cytometry; format: functional, cell-based
[13] = test system: MCF7; test: Induction of apoptosis in human MCF7 cells assessed as late apoptotic cells at 0.5 uM after 24 hrs by Annexin V-FITC/propidium iodide staining based flow cytometry (reference value: 6.01%); format: functional
[14] = test system: MCF7; test: Induction of apoptosis in human MCF7 cells assessed as early apoptotic cells at 1 uM after 24 hrs by Annexin V-FITC/propidium iodide staining based flow cytometry (reference value: 4.46%); format: functional
[15] = test system: MCF7; test: Induction of apoptosis in human MCF7 cells assessed as necrtotic cells at 0.5 uM after 24 hrs by Annexin V-FITC/propidium iodide staining based flow cytometry (reference value: 2.05%); format: functional
[16] = test system: MCF7; test: Induction of apoptosis in human MCF7 cells assessed as live cells at 1 uM after 24 hrs by Annexin V-FITC/propidium iodide staining based flow cytometry (reference value: 87.5%); format: functional
[17] = test system: Chorioallantoic membrane; test: In vivo antiangiogenic activity in chicken egg chorioallantoic membrane after 72 hrs; format: functional, organism-based; conditions: Gallus gallus
Procedure, shortened: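 Chick CAM assay. Fertilized eggs were incubated 7 days at 37°C, then a window of about 1 cm² was opened in the shell. […] Eggs were incubated a further 72 h at 37°C and 60% humidity. CAM was fixed in acetone/ethanol for 10 min and vessels imaged.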

[18] = test system: MCF7; test: Induction of apoptosis in human MCF7 cells assessed as live cells at 0.5 uM after 24 hrs by Annexin V-FITC/propidium iodide staining based flow cytometry (reference value: 87.5%); format: functional
[19] = target: Mitogen-activated protein kinase; ERK1/ERK2 (Homo sapiens) (UniProt P27361+P28482); test: Inhibition of ERK1/ERK2 phosphorylation in human MCF7 cells at 0.5 uM after 24 hrs by Western blot analysis; format: cell-based
[20] = target: RAF proto-oncogene serine/threonine-protein kinase (Homo sapiens) (UniProt P04049); test: Inhibition of RAF1 phosphorylation in human MCF7 cells at 0.5 uM after 24 hrs by Western blot analysis; format: cell-based
[21] = test system: T47D; test: Antiproliferative activity against human T47D cells after 48 hrs by MTT assay; format: functional, cell-based; procedure, shortened: as §1
[22] = test system: MCF7; test: Induction of apoptosis in human MCF7 cells assessed as late apoptotic cells at 1 uM after 24 hrs by Annexin V-FITC/propidium iodide staining based flow cytometry (reference value: 6.01%); format: functional
[23] = test system: MDA-MB-231; test: Antiproliferative activity against human MDA-MB-231 cells after 48 hrs by MTT assay; format: functional, cell-based; procedure, shortened: as §1
[24] = test system: MCF7; test: Potency index, ratio of raloxifene IC50 to compound IC50 for antiproliferative activity against human MCF7 cells; format: functional; procedure, shortened: as §2
[25] = test system: MCF7; test: Antimigratory activity against human MCF7 cells at 0.5 to 1 uM after 48 hrs by crystal violet staining based microscopic method; format: functional, cell-based
Procedure, shortened: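 Transwell assay on Matrigel-coated membranes, 5×10^4 cells per well. Cells were treated at plating. After 24 h the invading cells were fixed, with 48 h seeding. Cells were stained with crystal violet (0.1% in 20% methanol) and counted by microscopy. Treatments were 0.5 and 1 µM, with DMSO as vehicle control.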

[26] = test system: MCF7; test: Induction of apoptosis in human MCF7 cells assessed as early apoptotic cells at 0.5 uM after 24 hrs by Annexin V-FITC/propidium iodide staining based flow cytometry (reference value: 4.46%); format: functional

T1 sequence (P35968 whole entry): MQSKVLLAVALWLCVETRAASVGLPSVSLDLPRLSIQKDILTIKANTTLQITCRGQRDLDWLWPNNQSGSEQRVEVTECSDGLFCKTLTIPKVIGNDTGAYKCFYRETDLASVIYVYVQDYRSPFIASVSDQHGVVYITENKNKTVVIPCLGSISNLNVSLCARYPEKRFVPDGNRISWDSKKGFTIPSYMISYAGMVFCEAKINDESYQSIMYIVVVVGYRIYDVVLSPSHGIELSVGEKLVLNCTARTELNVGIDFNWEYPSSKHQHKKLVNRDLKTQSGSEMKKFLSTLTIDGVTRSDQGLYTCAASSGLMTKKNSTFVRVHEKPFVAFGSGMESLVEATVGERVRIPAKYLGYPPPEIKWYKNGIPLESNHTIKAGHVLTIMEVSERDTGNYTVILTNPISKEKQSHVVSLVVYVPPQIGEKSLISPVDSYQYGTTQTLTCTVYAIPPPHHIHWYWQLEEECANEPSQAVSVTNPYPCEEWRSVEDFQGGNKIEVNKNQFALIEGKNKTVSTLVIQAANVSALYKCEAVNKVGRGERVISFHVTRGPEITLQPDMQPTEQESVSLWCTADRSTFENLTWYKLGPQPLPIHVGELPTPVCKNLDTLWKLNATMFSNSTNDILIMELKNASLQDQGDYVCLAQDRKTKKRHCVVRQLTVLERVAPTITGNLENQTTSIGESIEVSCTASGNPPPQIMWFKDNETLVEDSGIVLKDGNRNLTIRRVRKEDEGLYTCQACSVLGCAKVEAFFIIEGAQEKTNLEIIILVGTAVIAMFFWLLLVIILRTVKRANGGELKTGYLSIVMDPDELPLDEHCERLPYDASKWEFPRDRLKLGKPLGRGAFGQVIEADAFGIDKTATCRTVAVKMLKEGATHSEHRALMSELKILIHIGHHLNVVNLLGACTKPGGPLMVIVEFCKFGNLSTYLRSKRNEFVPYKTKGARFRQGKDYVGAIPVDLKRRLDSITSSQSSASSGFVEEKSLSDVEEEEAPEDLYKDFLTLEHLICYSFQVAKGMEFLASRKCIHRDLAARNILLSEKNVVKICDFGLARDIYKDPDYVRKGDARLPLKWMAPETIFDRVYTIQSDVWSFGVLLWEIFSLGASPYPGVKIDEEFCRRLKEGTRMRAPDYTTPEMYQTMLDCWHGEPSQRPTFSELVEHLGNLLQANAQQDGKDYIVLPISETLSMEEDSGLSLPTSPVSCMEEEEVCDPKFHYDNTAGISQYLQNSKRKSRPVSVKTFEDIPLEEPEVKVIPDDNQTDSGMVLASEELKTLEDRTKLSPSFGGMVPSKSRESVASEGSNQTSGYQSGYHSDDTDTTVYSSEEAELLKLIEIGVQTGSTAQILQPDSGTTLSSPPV
Mitogen-activated protein kinase; ERK1/ERK2 (Homo sapiens), sequence (P27361 whole entry, looked up): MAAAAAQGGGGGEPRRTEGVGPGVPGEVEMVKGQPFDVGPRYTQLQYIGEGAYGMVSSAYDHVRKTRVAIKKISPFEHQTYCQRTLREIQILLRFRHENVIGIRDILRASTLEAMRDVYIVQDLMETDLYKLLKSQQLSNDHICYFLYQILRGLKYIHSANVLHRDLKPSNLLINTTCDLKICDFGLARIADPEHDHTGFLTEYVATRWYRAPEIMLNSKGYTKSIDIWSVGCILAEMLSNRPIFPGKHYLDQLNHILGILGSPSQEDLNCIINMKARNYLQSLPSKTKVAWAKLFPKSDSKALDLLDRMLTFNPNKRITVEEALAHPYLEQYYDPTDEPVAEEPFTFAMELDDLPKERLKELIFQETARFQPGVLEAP
Mitogen-activated protein kinase; ERK1/ERK2 (Homo sapiens), sequence (P28482 whole entry, looked up): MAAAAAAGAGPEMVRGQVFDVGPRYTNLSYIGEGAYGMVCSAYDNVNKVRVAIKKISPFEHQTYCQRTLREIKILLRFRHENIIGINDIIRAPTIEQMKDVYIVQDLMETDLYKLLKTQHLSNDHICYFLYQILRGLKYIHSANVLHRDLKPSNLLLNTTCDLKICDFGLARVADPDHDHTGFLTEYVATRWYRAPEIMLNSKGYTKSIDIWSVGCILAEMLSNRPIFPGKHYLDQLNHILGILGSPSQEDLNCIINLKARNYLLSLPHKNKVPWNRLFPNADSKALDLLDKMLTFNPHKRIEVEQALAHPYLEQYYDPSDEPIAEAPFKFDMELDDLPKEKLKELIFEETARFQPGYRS
RAF proto-oncogene serine/threonine-protein kinase (Homo sapiens), sequence (P04049 whole entry): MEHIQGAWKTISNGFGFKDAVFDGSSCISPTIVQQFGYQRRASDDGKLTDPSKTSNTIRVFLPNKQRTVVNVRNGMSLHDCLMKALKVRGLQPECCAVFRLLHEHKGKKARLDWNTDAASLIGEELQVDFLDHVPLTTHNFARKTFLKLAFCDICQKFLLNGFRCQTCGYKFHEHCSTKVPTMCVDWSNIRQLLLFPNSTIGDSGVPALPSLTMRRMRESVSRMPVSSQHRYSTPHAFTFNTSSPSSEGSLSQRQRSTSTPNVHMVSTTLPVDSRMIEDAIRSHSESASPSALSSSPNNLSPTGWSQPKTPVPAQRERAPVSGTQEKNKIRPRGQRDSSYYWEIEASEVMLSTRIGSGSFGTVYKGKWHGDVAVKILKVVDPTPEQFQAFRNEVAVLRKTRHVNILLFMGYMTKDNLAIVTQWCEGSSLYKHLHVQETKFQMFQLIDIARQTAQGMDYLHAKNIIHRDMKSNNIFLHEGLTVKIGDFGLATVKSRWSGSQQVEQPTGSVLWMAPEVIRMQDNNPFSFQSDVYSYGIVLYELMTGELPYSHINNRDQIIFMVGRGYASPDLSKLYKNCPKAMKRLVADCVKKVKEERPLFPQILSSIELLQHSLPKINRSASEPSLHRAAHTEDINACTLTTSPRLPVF

For CCN(CC)CCOc1ccc(Nc2nc(-c3ccc(OC)cc3)nc(Cl)c2-c2ccccc2)cc1, the IC50 [1] was 4.34 µM, the inhibition [2] was 90.3% and the IC50 [3] was 9.98 µM. It also gave an IC50 [4] of 0.067 µM and an IC50 [5] of 8.59 µM.

CCN(CC)CCOc1ccc(Nc2cc(Cl)nc(-c3ccc(OC)cc3)n2)cc1 was tested, and the IC50 [1] was 9.24 µM, the inhibition [2] was 89.7% and the IC50 [3] was 11.7 µM. The IC50 [6] was 4.74 µM, the IC50 [4] was 0.174 µM and the IC50 [5] was 36.8 µM.

Compound COc1ccc(-c2nc(Cl)c(-c3ccccc3)c(Oc3ccc(OCCN(C)C)cc3)n2)cc1 has an IC50 [1] of 11.7 µM, an inhibition [2] of 90.9% and an IC50 [3] of 17.7 µM. The IC50 [4] was 0.101 µM and the IC50 [5] was 21.8 µM.

In the case of COc1ccc(-c2nc(Cl)cc(Nc3ccc(NC(=O)CN(C)C)cc3)n2)cc1, the IC50 [1] is reported as over 40 µM, the inhibition [2] is reported as 66.2% and the IC50 [3] is reported as over 40 µM. The IC50 [4] was over 1 µM and the IC50 [5] was over 40 µM.

With COc1ccc(-c2nc(Cl)cc(Nc3ccc(NC(=O)CN4CCCC4)cc3)n2)cc1 the IC50 [1] was 4.82 µM, the inhibition [2] was 61.3% and the IC50 [3] was 18.4 µM. The IC50 [6] was 2.86 µM, the IC50 [4] was over 1 µM and the IC50 [5] was 23.4 µM.

With Oc1ccc(-c2nc(Cl)c(-c3ccccc3)c(Oc3ccc(OCCN4CCCC4)cc3)n2)cc1 the inhibition [7] was “Active”, the inhibition [8] was “Active” and the Activity [9] was “Non-Toxic”. For the same compound, the “Ratio IC50” value [10] was 19 - 20, the Activity [11] was 0.9% and the Activity [12] was “Dose-dependent effect”. For the same compound, the Activity [13] was 14.5%, the IC50 [1] was 4.57 µM and the Activity [14] was 5.49%. The Activity [15] was 1.11%, the inhibition [2] was 91.1% and the Activity [16] was 65.7%. The Activity [17] was “Dose-dependent effect”, the Activity [18] was 75.5% and the inhibition [19] was “Active”. For the same compound, the IC50 [3] was 5.93 µM, the inhibition [20] was “Active” and the IC50 [6] was 1.64 µM. The Activity [21] was “Dose-dependent effect”, the IC50 [21] was 2.73 µM and the Activity [22] was 28%. The Activity [23] was “Dose-dependent effect”, the IC50 ([23]; MDA-MB-231, 48 h) was 3.81 µM and the IC50 [4] was 0.085 µM. For the same compound, the IC50 [5] was 0.81 µM, the “Ratio IC50” value [24] was 16 and the Activity [25] was “Active”. For the same compound, the Activity [26] was 8.89%.

CCN(CC)CC(=O)Nc1ccc(Nc2cc(Cl)nc(-c3ccc(OC)cc3)n2)cc1 gave an IC50 [1] of 15 µM, an inhibition [2] of 44% and an IC50 [3] of 5.81 µM. For the same compound, the IC50 [4] was over 1 µM and the IC50 [5] was over 40 µM.

Compound COc1ccc(-c2nc(Cl)cc(Nc3ccc(OCCN(C)C)cc3)n2)cc1 has an IC50 [1] of 6.31 µM, an inhibition [2] of 40% and an IC50 [3] of 5.67 µM. For the same compound, the IC50 [4] was over 1 µM and the IC50 [5] was 3.54 µM.

Compound COc1ccc(-c2nc(Cl)c(-c3ccccc3)c(Nc3ccc(NC(=O)CN(C)C)cc3)n2)cc1 has an IC50 [1] of 10.3 µM, an inhibition [2] of 50.8% and an IC50 [3] of 17.1 µM. It also gave an IC50 [4] of over 1 µM and an IC50 [5] of 17.7 µM.

COc1ccc(-c2nc(Cl)c(-c3ccccc3)c(Nc3ccc(NC(=O)CN4CCCC4)cc3)n2)cc1 was tested, and the IC50 [1] was over 40 µM, the inhibition [2] was 87.3% and the IC50 [3] was over 40 µM. For the same compound, the IC50 [4] was 0.203 µM and the IC50 [5] was over 40 µM.

In the case of COc1ccc(-c2nc(Cl)c(-c3ccccc3)c(Nc3ccc(OCCN(C)C)cc3)n2)cc1, the IC50 [1] is reported as 14.2 µM, the inhibition [2] is reported as 50.9% and the IC50 [3] is reported as 6.34 µM. It also gave an IC50 [4] of over 1 µM and an IC50 [5] of 7.56 µM.

In the case of CCN(CC)CC(=O)Nc1ccc(Nc2nc(-c3ccc(OC)cc3)nc(Cl)c2-c2ccccc2)cc1, the IC50 [1] is reported as over 40 µM, the inhibition [2] is reported as 40.2% and the IC50 [3] is reported as over 40 µM. The IC50 [4] was over 1 µM and the IC50 [5] was over 40 µM.
